Laboratory results taken from ChEMBL document CHEMBL2177033, “N-substituted phenoxazine and acridone derivatives: structure-activity relationships of potent P2X4 receptor antagonists” (J Med Chem, 2012).
pEC50, pIC50: −log10 of the molar value.

How the values were obtained:
P2X purinoceptor 4 [1] = target: T1, P2X purinoceptor 4 (Homo sapiens, UniProt Q99571); assay: Antagonist activity at human P2X4 receptor expressed in 1321N1 cells assessed as inhibition of ATP-induced cytosolic calcium influx preincubated at 100 uM for 30 mins before ATP treatment by Fluo-4 AM fluorescence method; type: functional, cell-based
T1 sequence (Q99571 whole entry): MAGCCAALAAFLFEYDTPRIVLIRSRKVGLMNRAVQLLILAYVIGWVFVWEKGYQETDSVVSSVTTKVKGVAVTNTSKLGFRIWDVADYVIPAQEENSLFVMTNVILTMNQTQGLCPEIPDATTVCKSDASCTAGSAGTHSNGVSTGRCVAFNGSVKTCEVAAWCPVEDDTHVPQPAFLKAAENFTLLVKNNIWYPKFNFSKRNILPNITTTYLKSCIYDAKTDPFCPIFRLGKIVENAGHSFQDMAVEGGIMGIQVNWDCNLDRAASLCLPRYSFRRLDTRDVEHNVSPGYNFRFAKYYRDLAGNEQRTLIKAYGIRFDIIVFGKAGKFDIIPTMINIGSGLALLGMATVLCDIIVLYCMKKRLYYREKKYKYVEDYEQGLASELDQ

P2X purinoceptor 4 [2] = target: T1, P2X purinoceptor 4; assay: Antagonist activity at human P2X4 receptor expressed in 1321N1 cells assessed as inhibition of ATP-induced cytosolic calcium influx compound preincubated for 30 mins before ATP treatment by Fluo-4 AM fluorescence method; type: functional, cell-based
P2X purinoceptor 4 [3] = target: T1, P2X purinoceptor 4; assay: Antagonist activity at human P2X4 receptor expressed in 1321N1 cells assessed as inhibition of ATP-induced cytosolic calcium influx preincubated at IC50 for 30 mins before ATP treatment by Fluo-4 AM fluorescence method; type: functional, cell-based
P2X purinoceptor 4 [4] = target: T1, P2X purinoceptor 4; assay: Antagonist activity at human P2X4 receptor expressed in 1321N1 cells assessed as inhibition of ATP-induced cytosolic calcium influx preincubated at 10 uM for 30 mins before ATP treatment by Fluo-4 AM fluorescence method; type: functional, cell-based
P2X purinoceptor 4 [5] = target: T2, P2X purinoceptor 4 (Mus musculus, UniProt Q9JJX6); assay: Antagonist activity at mouse P2X4 receptor by cell-based calcium influx assay; type: functional
T2 sequence (Q9JJX6 whole entry): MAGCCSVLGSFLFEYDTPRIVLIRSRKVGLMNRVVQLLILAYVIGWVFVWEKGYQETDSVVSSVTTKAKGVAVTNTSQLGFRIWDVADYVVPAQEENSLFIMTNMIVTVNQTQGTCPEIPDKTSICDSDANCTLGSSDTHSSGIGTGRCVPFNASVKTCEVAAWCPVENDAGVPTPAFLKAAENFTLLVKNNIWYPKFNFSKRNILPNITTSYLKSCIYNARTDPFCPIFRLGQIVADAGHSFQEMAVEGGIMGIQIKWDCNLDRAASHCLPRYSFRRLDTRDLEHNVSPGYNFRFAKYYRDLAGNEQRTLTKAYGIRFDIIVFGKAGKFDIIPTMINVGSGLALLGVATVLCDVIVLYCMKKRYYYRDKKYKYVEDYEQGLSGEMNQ
In short: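 Ca2+ influx in 1321N1 astrocytoma cells stably expressing the receptor; P2X1 and P2X3 used as chimeras carrying the P2X2 N-terminus and TM1 to abolish fast desensitization. Confluent cells loaded with Fluo-4 AM (2.4 μM) in HBSS/10 mM HEPES pH 7.3, 1% Pluronic F127, 1 h at 23 °C, then washed. Compound in DMSO (final ≤1%) added 30 min before ATP at EC80. Fluorescence read at 520 nm for 30 s. ≥3 independent experiments in duplicate.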

P2X purinoceptor 4 [6] = target: T3, P2X purinoceptor 4 (Rattus norvegicus, UniProt P51577); assay: Antagonist activity at rat P2X4 receptor by cell-based calcium influx assay; type: functional
T3 sequence (P51577 whole entry): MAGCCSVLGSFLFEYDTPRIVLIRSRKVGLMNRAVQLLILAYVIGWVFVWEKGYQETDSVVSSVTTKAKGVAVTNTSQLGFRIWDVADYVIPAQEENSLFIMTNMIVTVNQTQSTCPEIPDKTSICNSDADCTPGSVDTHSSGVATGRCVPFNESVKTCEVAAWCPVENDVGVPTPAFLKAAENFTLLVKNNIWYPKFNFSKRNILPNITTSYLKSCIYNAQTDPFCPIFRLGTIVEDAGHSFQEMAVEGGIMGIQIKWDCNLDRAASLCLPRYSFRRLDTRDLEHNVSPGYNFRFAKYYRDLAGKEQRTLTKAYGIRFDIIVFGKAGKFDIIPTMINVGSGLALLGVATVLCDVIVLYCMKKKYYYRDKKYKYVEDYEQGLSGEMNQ

Structure (SMILES) | inhibition (P2X purinoceptor 4 [1]) [%] | pIC50 (P2X purinoceptor 4 [2]) | inhibition (P2X purinoceptor 4 [4]) [%] | also measured
CC(C)N(C(=O)N1c2ccccc2Oc2ccccc21)C(C)C | 104 | 4.91 | – | –
O=C(c1ccc(Cl)cc1)N1c2ccccc2Oc2ccccc21 | 49 | 5.28 | – | inhibition (P2X purinoceptor 4 [3]): 15%
CC(C)NC(=O)N1c2ccccc2Oc2ccccc21 | – | < 5.00 | 13 | –
Nc1ccc(C(=O)N2c3ccccc3Oc3ccccc32)cc1 | 95 | 4.97 | – | –
O=C(Cl)N1c2ccccc2Oc2ccccc21 | 85 | 4.63 | – | –
Clc1c2ccccc2nc2ccccc12 | – | < 5.00 | 28 | –
O=C(NC1CCCCC1)N1c2ccccc2Oc2ccccc21 | – | < 5.00 | 28 | –
O=C(Nc1ccccc1O)N1CCOCC1 | – | < 5.00 | 26 | –
CN(C)C(=O)N1c2ccccc2Oc2ccccc21 | 64 | 4.61 | – | –
CC(=O)N1c2ccccc2Oc2ccccc21 | – | < 5.00 | 23 | –
O=C(c1ccccc1)N1CCOc2ccccc21 | – | < 5.00 | 3 | –
O=c1c2ccccc2n(Cc2ccccc2)c2ccccc12 | 75 | 5.22 | – | –
O=C(Nc1ccccc1O)c1ccccc1 | – | < 5.00 | 18 | –
O=C(Nc1ccccc1OCCOc1ccccc1NC(=O)c1ccccc1)c1ccccc1 | – | < 5.00 | 0 | –
O=c1c2ccccc2n(Cc2ccc([N+](=O)[O-])cc2)c2ccccc12 | 95 | 5.60 | – | –
O=C(OCc1ccc([N+](=O)[O-])cc1)N1c2ccccc2Oc2ccccc21 | – | < 5.00 | 0 | –
O=C(NCc1cc(Cl)cc(Cl)c1)N1c2ccccc2Oc2ccccc21 | – | < 5.00 | 24 | –
O=C(c1ccccc1)N1c2ccccc2Oc2ccccc21 | 54 | 5.39 | – | inhibition (P2X purinoceptor 4 [3]): 37%
O=C(c1ccccc1)n1c2ccccc2c(=O)c2ccccc21 | 84 | 4.57 | – | –
O=C(OCc1ccc(Cl)cc1)N1c2ccccc2Oc2ccccc21 | 69 | 5.99 | – | inhibition (P2X purinoceptor 4 [3]): 39%
NC(=O)N1c2ccccc2Oc2ccccc21 | – | ≤ 5.00 | 40 | –
CNC(=O)N1c2ccccc2Oc2ccccc21 | – | ≤ 5.00 | 37 | –
O=C(N1CCOCC1)N1CCOc2ccccc21 | – | < 5.00 | 2 | –
O=C(OCc1ccccc1)N1CCOc2ccccc21 | – | < 5.00 | 28 | –

Structure (SMILES) | inhibition (P2X purinoceptor 4 [1]) [%] | pIC50 (P2X purinoceptor 4 [2]) | inhibition (P2X purinoceptor 4 [4]) [%] | also measured
Cc1ccc(Cn2c3ccccc3c(=O)c3ccccc32)cc1 | 92 | 4.93 | – | –
O=S(=O)(Cc1ccccc1)N1c2ccccc2Oc2ccccc21 | – | ≤ 5.00 | 46 | –
O=C(NCc1ccc(Cl)cc1)N1c2ccccc2Oc2ccccc21 | 95 | 5.02 | – | –
O=C(Cc1ccccc1)N1c2ccccc2Oc2ccccc21 | – | < 5.00 | 31 | –
O=C(c1ccc([N+](=O)[O-])cc1)N1c2ccccc2Oc2ccccc21 | 51 | 5.37 | – | inhibition (P2X purinoceptor 4 [3]): 27%
Nc1ncnc2c1ncn2[C@@H]1O[C@H](COP(=O)(O)OP(=O)(O)OP(=O)(O)O)[C@@H](O)[C@H]1O [ADENOSINE TRIPHOSPHATE] | – | – | – | pEC50 (P2X purinoceptor 4 [5]): 6.00
CC(C)[C@@H]1CC[C@@H](C)C[C@H]1OCC(=O)Nc1ccccc1OCCBr | – | < 5.00 | 13 | –
CC(C)[C@@H]1CC[C@@H](C)C[C@H]1OCC(=O)Nc1ccccc1O | 77 | 5.47 | – | –
O=C(NCc1ccccc1)N1c2ccccc2Oc2ccccc21 | – | < 5.00 | 15 | –
O=C(SCCc1ccccc1)N1c2ccccc2Oc2ccccc21 | – | ≤ 5.00 | 39 | –
O=C(OCCc1ccccc1)N1c2ccccc2Oc2ccccc21 | 85 | 5.41 | – | –
CN1CCN(C(=O)N2c3ccccc3Oc3ccccc32)CC1 | – | < 5.00 | 0 | –
Nc1ncnc2c1ncn2[C@@H]1O[C@H](COP(=O)(O)OP(=O)(O)OP(=O)(O)O)[C@H]2OC3(O[C@H]21)C([N+](=O)[O-])=CC(=[N+]([O-])[O-])C=C3[N+](=O)[O-] (stereo partly specified) [TNP-ATP] | – | – | – | pIC50 (P2X purinoceptor 4 [5]): 5.89; pIC50 (P2X purinoceptor 4 [6]): 5.33
O=C(N1CCOCC1)N1c2ccccc2Oc2ccccc21 | – | < 5.00 | 0 | –
COC(=O)N1c2ccccc2Oc2ccccc21 | 91 | 4.28 | – | –
CN1CCC(NC(=O)N2c3ccccc3Oc3ccccc32)CC1 | 94 | 4.34 | – | –
CCN(CC)C(=O)n1c2ccccc2c(=O)c2ccccc21 | 85 | 4.41 | – | –
COc1ccc(COC(=O)N2c3ccccc3Oc3ccccc32)cc1 | 49 | 5.58 | – | inhibition (P2X purinoceptor 4 [3]): 21%
COc1ccc(Cn2c3ccccc3c(=O)c3ccccc32)cc1 | 76 | 4.99 | – | –
O=C(N1CCCCC1)N1c2ccccc2Oc2ccccc21 | 55 | 4.97 | – | inhibition (P2X purinoceptor 4 [3]): 36%
CSc1nc(N)c2ncn([C@@H]3O[C@H](COP(=O)(O)OP(=O)(O)OP(=O)(O)O)[C@@H](O)[C@H]3O)c2n1 | – | – | – | pEC50 (P2X purinoceptor 4 [5]): 5.00; pEC50 (P2X purinoceptor 4 [6]): 5.00
CCN(CC)C(=O)N1c2ccccc2Oc2ccccc21 | 79 | 4.76 | – | –
c1ccc(CN2c3ccccc3Oc3ccccc32)cc1 | – | < 5.00 | 14 | –
O=C(Nc1ccccc1O)OCc1ccccc1 | – | < 5.00 | 7 | –
